The text below walks through data of ChEMBL document CHEMBL2321860, “2-Arylpyrazolo[4,3-d]pyrimidin-7-amino derivatives as new potent and selective human A3 adenosine receptor antagonists. Molecular modeling studies and pharmacological evaluation” (J Med Chem, 2013).

For test [1], the target named is T1, Adenosine receptor A2b (Homo sapiens) (UniProt P29275).
T1 sequence (whole entry): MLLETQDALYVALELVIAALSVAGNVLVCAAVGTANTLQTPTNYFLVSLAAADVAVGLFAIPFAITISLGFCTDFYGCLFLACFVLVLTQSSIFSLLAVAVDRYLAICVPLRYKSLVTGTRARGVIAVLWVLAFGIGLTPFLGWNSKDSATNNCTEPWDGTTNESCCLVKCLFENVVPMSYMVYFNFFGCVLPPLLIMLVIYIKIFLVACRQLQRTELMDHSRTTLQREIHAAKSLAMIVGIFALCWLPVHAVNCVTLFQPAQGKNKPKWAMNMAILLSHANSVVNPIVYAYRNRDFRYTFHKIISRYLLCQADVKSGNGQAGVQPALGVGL
The experiment in a line: Inhibition of human A2B adenosine receptor transfected in CHO cells assessed as inhibition of NECA-induced cyclic AMP production at 1 uM after 10 mins by competitive protein binding assay. The test is classed as cell-based. The gist of the method:
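Human A2B CHO cells (1 × 10⁶/assay) preincubated 10 min at 37 °C in buffer with adenosine deaminase (2 IU/mL) and Ro 20-1724. Antagonist inhibition of 200 nM NECA-stimulated cAMP measured; reaction stopped with TCA. cAMP quantified by [3H]cAMP competition with adrenal binding protein. IC50 by sigmoid fit, mean SEM of four experiments; % inhibition at 1 μM.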

A further test deals with Adenosine receptor A2a (Homo sapiens, UniProt P29274). Put plainly: Displacement of [3H]ZM241385 from human A2A adenosine receptor expressed in CHO cells at 1 uM after 60 mins by scintillation counting analysis. The test is classed as cell-based. The gist of the method:
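Human A2A CHO membranes (50 μg protein) incubated with 1 nM [3H]ZM-241385 in 50 mM Tris-HCl, 10 mM MgCl2, pH 7.4, for 60 min at 4 °C, using 6–8 concentrations or 1 μM for % inhibition. Nonspecific binding defined with 1 μM ZM-241385. Ki via Cheng–Prusoff, mean SEM of four assays in duplicate.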
A general note: Loss of bound radioactivity is the signal in a displacement assay; it reports binding, not function.

Test [2] concerns the target T2, Adenosine receptor A1 (Homo sapiens) (UniProt P30542).
T2 sequence (whole entry): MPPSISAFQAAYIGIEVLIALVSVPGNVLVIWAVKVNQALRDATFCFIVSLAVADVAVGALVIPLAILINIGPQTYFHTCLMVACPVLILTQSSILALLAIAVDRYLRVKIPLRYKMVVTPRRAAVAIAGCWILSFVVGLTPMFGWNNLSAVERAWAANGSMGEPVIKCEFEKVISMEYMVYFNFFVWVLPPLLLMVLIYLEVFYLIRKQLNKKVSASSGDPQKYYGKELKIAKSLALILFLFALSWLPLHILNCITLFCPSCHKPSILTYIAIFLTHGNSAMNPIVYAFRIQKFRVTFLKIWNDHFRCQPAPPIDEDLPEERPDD
The experiment in a line: Displacement of [3H]DPCPX from human A1 adenosine receptor expressed in CHO cells at 1 uM after 120 mins by scintillation counting analysis. The test is classed as cell-based.

Test [3] addresses T3, Adenosine receptor A3 (Homo sapiens, UniProt P0DMS8).
T3 sequence (P0DMS8 whole entry): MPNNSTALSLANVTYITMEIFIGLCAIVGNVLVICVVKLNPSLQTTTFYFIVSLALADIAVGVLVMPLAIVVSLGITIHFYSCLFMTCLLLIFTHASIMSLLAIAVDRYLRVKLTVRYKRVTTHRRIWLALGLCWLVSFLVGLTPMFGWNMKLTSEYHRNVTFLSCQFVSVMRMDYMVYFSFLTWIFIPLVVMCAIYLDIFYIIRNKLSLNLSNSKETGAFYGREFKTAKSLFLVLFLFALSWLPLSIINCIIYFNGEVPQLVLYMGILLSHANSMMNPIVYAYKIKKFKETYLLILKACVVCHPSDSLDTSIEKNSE
The experiment in a line: Displacement of [125I]AB-MECA from human A3 adenosine receptor expressed in CHO cells after 60 mins by scintillation counting analysis. The test is classed as cell-based.

In test [4] the target is T3, Adenosine receptor A3. Put plainly: Inhibition of human A3 adenosine receptor transfected in CHO cells assessed as inhibition of forskolin-induced cyclic AMP production after 10 mins by competitive protein binding assay in presence of CI-IB-MECA. The test is classed as functional, cell-based. The method in brief: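 Human A3 CHO cells (1 × 10⁶/assay) preincubated 10 min at 37 °C with adenosine deaminase and Ro 20-1724. Antagonist potency measured against 100 nM Cl-IB-MECA-mediated inhibition of 1 μM forskolin-stimulated cAMP. cAMP quantified by [3H]cAMP competition binding. IC50 by sigmoid regression, mean SEM of four experiments.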

The target in test [5] is T4, Adenosine receptor A3 (Homo sapiens) (UniProt P0DMS8).
T4 sequence (whole entry): T3 sequence (P0DMS8 whole entry)
The experiment in a line: Displacement of [125I]AB-MECA from human A3 adenosine receptor expressed in CHO cells at 1 uM after 60 mins by scintillation counting analysis. The test is classed as cell-based. The gist of the method: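 Human A3 CHO membranes (50 μg protein) incubated with 0.5 nM [125I]AB-MECA in 50 mM Tris-HCl, 10 mM MgCl2, 1 mM EDTA, pH 7.4, for 60 min at 37 °C. Nonspecific binding defined with 1 μM AB-MECA. Filtration then counting. Output is % inhibition at 1 μM.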

Adenosine receptor A2a, sequence (P29274 whole entry): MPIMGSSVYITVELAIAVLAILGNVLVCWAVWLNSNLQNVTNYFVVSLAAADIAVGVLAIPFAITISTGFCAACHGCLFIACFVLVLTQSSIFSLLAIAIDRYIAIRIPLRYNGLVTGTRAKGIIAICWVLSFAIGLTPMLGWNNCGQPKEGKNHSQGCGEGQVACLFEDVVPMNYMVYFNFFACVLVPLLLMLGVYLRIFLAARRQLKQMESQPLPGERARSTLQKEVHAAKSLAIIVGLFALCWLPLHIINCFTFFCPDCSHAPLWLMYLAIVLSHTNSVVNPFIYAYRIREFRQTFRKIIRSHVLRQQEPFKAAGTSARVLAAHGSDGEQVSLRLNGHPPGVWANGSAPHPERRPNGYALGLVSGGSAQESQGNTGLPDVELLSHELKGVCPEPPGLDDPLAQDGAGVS

Take `O=C(c1ccco1)N(C(=O)c1ccco1)c1nc(-c2ccccc2)nc2cn(-c3ccccc3)nc12`: the inhibition in test [1] was determined as 1%; on Adenosine receptor A2a, 1%; in test [2], 3%. At Adenosine receptor A3 [3], the inhibition constant Ki was determined as 75 nM.
Regarding `CC(=O)Nc1nc(-c2ccccc2)nc2cn(-c3ccccc3)nc12`, the inhibition in test [1] stood at 2%; on Adenosine receptor A2a, 5%; in test [2], 5%. Further, the half-maximal inhibitory concentration (IC50) on Adenosine receptor A3 [4] worked out at 103 nM. The inhibitory constant (Ki) on Adenosine receptor A3 [3] was found to be 32 nM.
For `COc1ccc(-n2cc3nc(-c4ccccc4)nc(N)c3n2)cc1`, the inhibition in test [1] came to 3%; on Adenosine receptor A2a, 35%; in test [2] it was 12%. At Adenosine receptor A3 [3], this compound came in with a Ki of 75 nM.
`Cc1nc(NC(=O)c2ccncc2)c2nn(-c3ccccc3)cc2n1`: the values for the inhibition (on Adenosine receptor A2a; in test [2]) were 1% and 12%, respectively. At Adenosine receptor A3 [3], the Ki came out at 5.2 nM.
Regarding `O=C(Nc1nc(-c2ccccc2)nc2cn(-c3ccccc3)nc12)c1ccco1`, the inhibition in test [1] amounted to 1%; on Adenosine receptor A2a, 1%; in test [2] it was 11%. Further, the Ki at Adenosine receptor A3 [3] was 24 nM.
Turning to `Cc1nc(NC(=O)NCc2ccccc2)c2nn(-c3ccccc3)cc2n1`, the inhibition in test [1] stood at 10%; on Adenosine receptor A2a, 7%; in test [5], 1%; in test [2], 26%.
Regarding `Cc1nc(NC(=O)c2cccnc2)c2nn(-c3ccccc3)cc2n1`, the inhibition stood at 1% in test [1], 1% on Adenosine receptor A2a and 12% in test [2]. Also, the Ki on Adenosine receptor A3 [3] was 5.3 nM.
For `COc1ccc(-n2cc3nc(C)nc(NC(=O)c4ccco4)c3n2)cc1`, the inhibition in test [1] was found to be 1%; at Adenosine receptor A2a, 6%; in test [2], 6%. Also, the inhibition constant Ki on Adenosine receptor A3 [3] was found to be 45 nM.
Regarding `Cc1nc(N(C(=O)c2ccccc2)C(=O)c2ccccc2)c2nn(-c3ccccc3)cc2n1`, the inhibition in test [1] worked out at 5%; at Adenosine receptor A2a, 1%; in test [2], 6%. The IC50 at Adenosine receptor A3 [4] is 115 nM. Moreover, the affinity at Adenosine receptor A3 [3], expressed as Ki, was 33 nM.
For `CC(=O)Nc1nc(C)nc2cn(-c3ccccc3)nc12`, the inhibition in test [1] was determined as 5%; on Adenosine receptor A2a it was 4%; in test [2], 25%. In addition, the inhibition constant (Ki) on Adenosine receptor A3 [3] was 300 nM.
In the case of `Cc1nc(NC(=O)Nc2ccccc2)c2nn(-c3ccccc3)cc2n1`, the inhibition is 1% in test [1], 1% on Adenosine receptor A2a, 30% in test [5] and 1% in test [2].
Turning to `COc1ccc(-n2cc3nc(-c4ccccc4)nc(NC(C)=O)c3n2)cc1`, the inhibition stood at 1% in test [1], 11% on Adenosine receptor A2a and 1% in test [2]. Besides, the affinity on Adenosine receptor A3 [3], expressed as Ki, was 98 nM.
Take `COc1ccc(-n2cc3nc(C)nc(NC(=O)NCc4ccccc4)c3n2)cc1`: the inhibition was determined as 1% in test [1], 7% at Adenosine receptor A2a, 6% in test [5] and 8% in test [2].
As to `COc1ccc(-n2cc3nc(C)nc(NC(C)=O)c3n2)cc1`, the inhibition (in test [1]; at Adenosine receptor A2a; in test [2]) was 30% throughout. This compound gave an inhibitory constant (Ki) at Adenosine receptor A3 [3] of 100 nM.
For `COc1ccc(-n2cc3nc(C)nc(NC(=O)c4ccccc4)c3n2)cc1`, the inhibition in test [1] was found to be 1%; at Adenosine receptor A2a it was 7%; in test [2] it was 1%. Besides, on Adenosine receptor A3 [4], the half-inhibitory concentration (IC50) is 128 nM. Affinity at Adenosine receptor A3 [3] was put at a Ki of 35 nM.
`COc1ccc(C(=O)Nc2nc(C)nc3cn(-c4ccccc4)nc23)cc1`: the values for the inhibition (in test [1]; at Adenosine receptor A2a; in test [2]) were 1%, 1% and 4%, respectively.
Turning to `O=C(Nc1nc(-c2ccccc2)nc2cn(-c3ccccc3)nc12)c1cccnc1`, the inhibition (in test [1]; at Adenosine receptor A2a; in test [2]) was 1% throughout. For the same compound, the inhibition constant Ki at Adenosine receptor A3 [3] is 3.2 nM.
Take `Cc1nc2cn(-c3ccccc3)nc2c(=O)[nH]1`: the inhibition in test [2] is 1%.
For `O=C(Nc1nc(-c2ccccc2)nc2cn(-c3ccccc3)nc12)c1ccccc1`, the figures for the inhibition (in test [1]; at Adenosine receptor A2a; in test [2]) were 2%, 5% and 5%, respectively. Further, the concentration for half-maximal inhibition (IC50) on Adenosine receptor A3 [4] stood at 65 nM. For the same compound, the affinity on Adenosine receptor A3 [3] corresponds to a Ki of 20 nM.
On to `COc1ccc(-n2cc3nc(C)nc(NC(=O)Nc4ccccc4)c3n2)cc1`, for which the inhibition in test [1] amounted to 13%; on Adenosine receptor A2a it was 13%; in test [5], 1%; in test [2] it was 5%.
On to `O=C(Nc1nc(-c2ccccc2)nc2cn(-c3ccccc3)nc12)c1ccncc1`, for which the inhibition (in test [1]; at Adenosine receptor A2a; in test [2]) was 1% throughout. Moreover, affinity on Adenosine receptor A3 [3] was put at a Ki of 25 nM.
Consider `Cc1nc(N(C(=O)c2ccco2)C(=O)c2ccco2)c2nn(-c3ccccc3)cc2n1`, for which the values for the inhibition (in test [1]; on Adenosine receptor A2a; in test [2]) were 1%, 1% and 4%, respectively. This compound also registered a Ki at Adenosine receptor A3 [3] of 33 nM.
Turning to `COc1ccc(-n2cc3nc(C)nc(NC(=O)Cc4ccccc4)c3n2)cc1`, the inhibition in test [1] turned out to be 11%; at Adenosine receptor A2a, 11%; in test [2], 9%. On Adenosine receptor A3 [3], this compound gave a Ki of 520 nM.
Consider `COc1ccc(C(=O)Nc2nc(-c3ccccc3)nc3cn(-c4ccccc4)nc23)cc1`, for which the inhibition in test [1] was 1%; at Adenosine receptor A2a, 1%; in test [2], 3%. Also, the Ki on Adenosine receptor A3 [3] stood at 7.3 nM.
With `COc1ccc(-n2cc3nc(C)nc(N)c3n2)cc1`, the inhibition in test [1] was determined as 2%; on Adenosine receptor A2a it was 1%; in test [5], 38%; in test [2], 30%.
Consider `COc1ccc(-n2cc3nc(Cc4ccccc4)nc(N)c3n2)cc1`, for which the inhibition stood at 33% in test [1], 37% on Adenosine receptor A2a, 45% in test [5] and 40% in test [2].
Take `Cc1nc(NC(=O)c2ccco2)c2nn(-c3ccccc3)cc2n1`: the inhibition amounted to 1% in test [1], 1% on Adenosine receptor A2a and 20% in test [2]. On Adenosine receptor A3 [3], this compound displayed a Ki of 20 nM.

As a reminder, the inhibition is the share of the control response that was lost under treatment. Broadly, the Ki is the equilibrium dissociation constant of an inhibitor or competing ligand from its target. By IC50 is commonly meant the concentration needed to halve the response being measured.
